As usually defined, the IC50 is the concentration that gives 50% inhibition. In general, inhibition refers to the relative decrease from the control value, in per cent.

A short description of assay [1]: Antiinflammatory activity in FMLP/CB activated human neutrophils assessed as inhibition of superoxide generation by ferricytochrome c reduction based spectrophotometry. In kind it is functional, cell-based, Neutrophil. The method, boiled down: (§1)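 Human donor neutrophils (6 × 10^5 cells/mL) with 0.5 mg/mL ferricytochrome c and 1 mM Ca2+, equilibrated 37 °C 2 min, then drug or 0.1% DMSO vehicle 5 min. Activated with 100 nM FMLP after 1 μg/mL cytochalasin B preincubation, 3 min. A550 followed continuously with stirring. Superoxide from SOD (100 U/mL)-inhibitable difference, ε = 21.1/mM/10 mm; n = 3−4.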

Assay [2] can be described thus: Antiinflammatory activity in FMLP/CB activated human neutrophils assessed as inhibition of elastase release at 10 uM. To be noted: Neutrophil. In kind it is functional. The gist of the method:
(§2)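 Neutrophils from healthy donor blood (dextran sedimentation, Ficoll 1.077 g/mL, hypotonic lysis), held in Ca2+-free HBSS pH 7.4 at 4 °C. Cells (6 × 10^5/mL) with MeO-Suc-Ala-Ala-Pro-Val-p-nitroanilide 100 μM, equilibrated 37 °C 2 min, drug or 0.1% DMSO 5 min, then 100 nM FMLP plus 0.5 μg/mL cytochalasin B. A405 monitored continuously; expressed relative to drug-free activated control; n = 3−4.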

Assay [3] in a line: Antiinflammatory activity in FMLP/CB activated human neutrophils assessed as inhibition of elastase release. In kind it is functional, cell-based, Neutrophil. The gist of the method:
as §2

A short description of assay [4]: Antiinflammatory activity in FMLP/CB activated human neutrophils assessed as inhibition of superoxide generation at 10 uM by ferricytochrome c reduction based spectrophotometry. In kind it is functional. The following applies: Neutrophil. The method, boiled down: as §1
Where [5] appears, read: Homo sapiens, Neutrophil, read-out: IC50.

Regarding `C=C1C(=O)[C@]23C[C@@H]1CC[C@H]2[C@]1(C)CCC[C@](C)(CO)[C@H]1C[C@@H]3O`, in assay [1] (setting [5]), the IC50 was 3950 nM. In addition, the inhibition at 10 µM in assay [2] amounted to 45.8%. Take `C=C1C(=O)[C@]23C[C@H]1CC[C@H]2[C@]1(C)CCC[C@](C)(COC(C)=O)[C@H]1C[C@H]3O`: the IC50 was 2640 nM in assay [3] (setting [5]) and 1550 nM in assay [1] (setting [5]). `C=C1C(=O)[C@]23C[C@@H]1C[C@@H](OC(C)=O)[C@H]2[C@]1(C)CCC[C@](C)(COC(C)=O)[C@H]1C[C@@H]3O`: the IC50 in assay [3] (setting [5]) is 1650 nM; in assay [1] (setting [5]) it was 1330 nM. In the case of `C=C1C[C@]23C[C@@H]1CC[C@H]2[C@]1(C)CCC[C@](C)(COC(C)=O)[C@H]1C[C@H]3O`, the concentration for half-maximal inhibition (IC50) entry in assay [3] (neutrophil) and in assay [1] (neutrophil) was “ND(Insoluble)” each time. Turning to `CC(=O)OC[C@@]1(C)CCC[C@]2(C)[C@@H]1CC[C@@]13C[C@@H](C[C@H](O)[C@H]12)C(C)(O)C3` (stereo partly specified) [CROTONKININ H], the inhibition at 10 µM is -10.9% in assay [4] and 23.3% in assay [2]. Regarding `CC(=O)O[C@H]1C[C@@H]2C[C@]3(C=C2C=O)CC[C@H]2[C@@](C)(CCC[C@]2(C)C(=O)O)[C@H]13` [CROTONKININ C], in assay [1] (setting [5]), the IC50 was found to be 4960 nM. Moreover, in assay [2], the inhibition at 10 µM amounted to 41.8%. In the case of `c1ccc2c(c1)[I+]c1ccccc1-2` [DIPHENYLENEIODONIUM], in assay [1] (setting [5]), the half-maximal inhibitory concentration (IC50) was 930 nM. As for `C=C1C(=O)[C@@]23CC[C@@H]4C(C)(C)CCC[C@@]4(C)[C@@H]2CC[C@H]1[C@H]3O`, the values for the inhibition at 10 µM in assay [4] and in assay [2] were 33.6% and 3.64%, respectively. Turning to `CC(=O)OC[C@@]1(C)CCC[C@]2(C)[C@@H]1CC[C@]13CC(=O)[C@H](C[C@H](OC(C)=O)[C@H]12)C3` [CROTONKININ J], in assay [1] (setting [5]), the 50% inhibitory concentration (IC50) was 4760 nM. In addition, the inhibition at 10 µM in assay [2] turned out to be 48.8%.

As to `C=C1C(=O)[C@@]23[C@H](O)C[C@@H]4C(C)(C)CCC[C@@]4(C)[C@@H]2CC[C@H]1[C@H]3OC(C)=O`, the concentration for half-maximal inhibition (IC50) turned out to be 2360 nM in assay [3] (setting [5]) and 1120 nM in assay [1] (setting [5]).

Take `C=C1C[C@]23C(=O)C[C@H]4C(C)(C)CCC[C@]4(C)[C@H]2CC[C@H]1[C@@H]3O` [CROTONKININ A]: the inhibition at 10 µM in assay [4] is 1.65%; in assay [2], -9.32%. The like results for `CC(=O)OC[C@@]1(C)CCC[C@]2(C)[C@@H]1C[C@H](O)[C@@]13C[C@@H](CC[C@@H]21)[C@H](C)C3=O` were, in that order, 40.4% and -0.19%. As for `C=C1C(=O)[C@@]23[C@@H]4CC5=C(C(=O)CC5(C)C)[C@@](C)(O4)[C@@H]2CC[C@@H]1[C@H]3O` [CROTONKINENSIN A], the figures for the IC50 in assay [3] (setting [5]) and in assay [1] (setting [5]) were 1630 nM and 2060 nM, respectively. In the case of `C=C1C(=O)[C@]23C[C@H]1CC[C@H]2[C@]1(C)CCC[C@](C)(COC(C)=O)[C@H]1C[C@H]3OC(C)=O` [CROTONKININ F], the half-maximal inhibitory concentration (IC50) was determined as 4440 nM in assay [3] (setting [5]) and 2880 nM in assay [1] (setting [5]). On to `C=C1C(=O)[C@@]23[C@H](O)C[C@@H]4C(C)(C)CCC[C@@]4(C)[C@@H]2CC[C@@H]1[C@H]3O`, for which the IC50 stood at 3220 nM in assay [3] (setting [5]) and 1960 nM in assay [1] (setting [5]). On to `C=C1C[C@@]23CC[C@H]4[C@@](C)(CCC[C@]4(C)C(=O)O)[C@@H]2[C@H](OC(C)=O)C[C@H]1C3`, for which the IC50 was 2580 nM in assay [3] (setting [5]) and 4120 nM in assay [1] (setting [5]).

Take `C=C1C(=O)[C@@]23[C@H](O)C[C@@H]4[C@@](C)(COC(C)=O)CCC[C@@]4(C)[C@@H]2CC[C@@H]1[C@H]3O`: the inhibition at 10 µM in assay [4] is 19%; in assay [2], 20.1%. Take `C=C1C(=O)[C@@]23[C@H](O)C[C@@H]4C(C)(C)CC[C@@H](OC(C)=O)[C@@]4(C)[C@@H]2CC[C@@H]1[C@H]3O`: the 50% inhibitory concentration (IC50) is 2480 nM in assay [3] (setting [5]) and 1940 nM in assay [1] (setting [5]). In the case of `CC(=O)OC[C@@]1(C)CCC[C@]2(C)[C@@H]1CC[C@]13C=C(C(=O)O)[C@H](C[C@H](OC(C)=O)[C@H]12)C3` [CROTONKININ D], the half-inhibitory concentration (IC50) in assay [1] (setting [5]) is 2930 nM. The inhibition at 10 µM in assay [2] stood at 20.3%. For the molecule `C=C1C(=O)[C@@]23CC[C@@H]4[C@@](C)(COC(C)=O)CCC[C@@]4(C)[C@@H]2[C@@H](OC(C)=O)C[C@@H]1C3` [CROTONKININ E], the 50% inhibitory concentration (IC50) was 4660 nM in assay [3] (setting [5]) and 3110 nM in assay [1] (setting [5]). With `C=C1C(=O)[C@@]23CC[C@H]4[C@@](C)(CCC[C@]4(C)C(=O)O)[C@@H]2CC[C@H]1C3`, the half-inhibitory concentration (IC50) turned out to be 5560 nM in assay [3] (setting [5]) and 3270 nM in assay [1] (setting [5]). The like results for `C=C1C(=O)[C@]23C[C@@H]1CC[C@H]2[C@]1(C)CCCC(C)(C)[C@H]1C[C@@H]3O` were, in that order, 2230 nM and 1740 nM. On to `COCC1C(=O)[C@]23C[C@H]1CC[C@H]2[C@]1(C)CCC[C@](C)(COC(C)=O)[C@H]1C[C@H]3O` (stereo partly specified) [CROTONKININ G], for which the IC50 in assay [1] (setting [5]) came out at 4290 nM. Besides, the inhibition at 10 µM in assay [2] is 11.1%. Regarding `CC(=O)O[C@@H]1C[C@@H]2C[C@@]3(C=C2C=O)CC[C@H]2[C@](C)(CO)CCC[C@]2(C)[C@@H]13` [CROTONKININ B], the values for the IC50 in assay [3] (setting [5]) and in assay [1] (setting [5]) were 4380 nM and 3200 nM, respectively. The like results for `C=C1C(=O)[C@@]23CC[C@@H]4[C@@](C)(COC(C)=O)CCC[C@@]4(C)[C@@H]2CC[C@@H]1C3` were, in that order, 240 nM and 130 nM. `C=C1C(=O)[C@@]23CC[C@@H]4[C@@](C)(CO)CCC[C@@]4(C)[C@@H]2CC[C@@H]1C3`: the values for the inhibition at 10 µM in assay [4] and in assay [2] were 29.9% and 18%, respectively.

For the origin of these results see ChEMBL document CHEMBL2331294, “Anti-inflammatory diterpenoids from Croton tonkinensis” (J Nat Prod, 2013).
